Hits are enriched below; roughly 1% of the tested compounds scored in any of these assays.
FXIa inh 1536 – human FXIa protease inhibitors, primary screen, biochemical, 1536-well; Coagulation factor XI (Homo sapiens), P03951; purified FXIa, Boc-Glu-Ala-Arg-AMC fluorogenic substrate; inhibition, % at 5 µM; 220,000 compounds, 0.14% hits; AID 798, 2007;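 active = inhibition of at least 40%; inactive = inhibition below 40%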;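 note: fluorescence of freed AMC excited at 355 nm; 0% = enzyme without compound and 100% = no enzyme blank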
Target sequence (P03951 19-387 limits assumed): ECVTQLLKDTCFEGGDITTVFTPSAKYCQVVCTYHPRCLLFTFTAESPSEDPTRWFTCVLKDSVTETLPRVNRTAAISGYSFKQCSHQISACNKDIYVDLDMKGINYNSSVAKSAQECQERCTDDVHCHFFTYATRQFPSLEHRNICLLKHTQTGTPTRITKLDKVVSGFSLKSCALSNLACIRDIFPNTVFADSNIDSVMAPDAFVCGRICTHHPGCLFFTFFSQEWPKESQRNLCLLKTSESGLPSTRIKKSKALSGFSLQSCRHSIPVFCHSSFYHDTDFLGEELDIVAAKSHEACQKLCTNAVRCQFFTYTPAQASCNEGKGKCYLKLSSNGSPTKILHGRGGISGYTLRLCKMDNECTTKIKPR
Target sequence (P03951 388-625 limits assumed): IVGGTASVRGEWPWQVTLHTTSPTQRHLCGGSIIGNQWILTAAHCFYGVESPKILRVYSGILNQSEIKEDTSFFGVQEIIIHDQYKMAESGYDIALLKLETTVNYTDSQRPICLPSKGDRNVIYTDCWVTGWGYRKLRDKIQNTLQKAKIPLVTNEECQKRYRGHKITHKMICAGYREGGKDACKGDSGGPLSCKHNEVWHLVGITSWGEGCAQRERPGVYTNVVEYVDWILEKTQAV
hK5 inh – human KLK5 protease inhibitors, primary screen, biochemical, 1536-well | Kallikrein-5 (Homo sapiens), Q9Y337 | recombinant hK5, fluorogenic AMC substrate cleavage | inhibition, % at 5 µM | 210,000 compounds, 0.59% hits;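 active = inhibition of 40% or more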;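 note: 0% = enzyme controls without compound and 100% = no-enzyme blanks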
FXIIa inh 1536 – human FXIIa protease inhibitors, primary screen, biochemical, 1536-well; 220,000 compounds, 0.3% hits; purified FXIIa, Boc-QGR-AMC fluorogenic substrate, 2 h; inhibition, % at 5 µM; Coagulation factor XII (Homo sapiens), P00748; in the data active = inhibition above about 40%;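 note: 0% = enzyme with no compound and 100% = blank without enzyme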
Thrombin inh – human alpha-thrombin inhibitors, primary screen, counter-screen for coagulation protease inhibitor project, biochemical, 1536-well, fluorogenic AMC substrate; Prothrombin (Homo sapiens), P00734; Boc-VPR-AMC fluorogenic substrate cleavage; inhibition, % at 5 µM; 220,000 compounds, 0.26% hits; AID 1046, 2008;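 active = inhibition at or above 40%; inactive = inhibition below 40%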;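 note: 0% = enzyme with no compound and 100% = wells without enzyme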
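Test system: human alpha-thrombin; medium: pH 7.5 Tris-saline with Tween 20; times: reaction at room temperature; signal: AMC fluorescence at 355 nm excitation and 460 nm emission; also added: Boc-VPR-AMC substrate, 15 µM final; dosing: one concentration per compound, 5 µM, with 0.2% DMSO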
* = called active by the depositor; · = no result given.

SMILES	FXIa inh 1536	hK5 inh	FXIIa inh 1536	Thrombin inh
COc1ccc(C2C3C(=O)N(Cc4ccccc4)C(=O)C3ON2c2ccccc2)c(OC)c1OC (stereo not given)	7.4	52.3*	13.4	19.4
O=C(O)CCC(=O)Nc1nnc(C(F)(F)F)s1	-0.9	43.4*	2.8	5.5
Cc1noc(C)c1COc1ccc(C(=O)NCc2ccccn2)cc1	-6.6	41.0*	11.1	4.0
Cc1ccc(C(=O)NNC(=O)CSc2n[nH]c(-c3cccnc3)n2)cc1	-0.1	3.0	11.7	-3.2
C/C(=N/Oc1nc(C)cc(C)n1)c1ccc(Cl)cc1Cl	0.8	-3.5	7.9	1.6
O=C1NC2(CCCCC2)NN1c1ccccc1	-12.8	-16.8	0.2	47.9*
Cc1c(NC(=O)COC(=O)c2ccc(F)c(S(=O)(=O)N3CCOCC3)c2)c(=O)n(-c2ccccc2)n1C	-2.5	2.0	6.1	-5.9
CC1CN(C(=O)c2ccc3c(c2)OCO3)CC(C)O1 (stereo not given)	-3.8	-26.0	7.8	-1.5
CC1CCN(S(=O)(=O)c2ccc3nc(-c4ccccn4)cc(C(=O)NCCN(C)Cc4ccccc4)c3c2)CC1	30.3	18.5	66.2*	34.5
COc1cc(Cl)c(C)cc1NC(=O)CSC	12.0	3.2	42.8*	-1.6
CCC(=O)NCc1csc(-c2cccs2)n1	1.7	-3.7	5.8	-5.5
COc1ccc(Cl)cc1N1C(=O)CC(Sc2ccccc2N)C1=O (stereo not given)	-1.6	0.7	4.3	-7.0
N/C(=N\OC(=O)c1ccc(Cl)cc1Cl)c1ccccn1	31.2	52.6*	29.0	-4.2
COc1ccc(Cl)cc1-n1c(C)ccc1C	5.5	-6.4	9.1	-0.7
O=C1NN(c2ccccc2)C(=O)/C1=C\c1cccc(OC(=O)c2cccs2)c1	48.8*	5.3	-0.9	-0.1
O=C(Nc1ccc(-c2cn3c(n2)SCC3)cc1)c1ccco1	2.5	-1.9	7.1	4.3
NC1=NC(=O)/C(=C\C=C\c2ccccc2)S1	6.4	54.6*	3.6	15.4
COc1ccc(NC(=O)c2cccc(S(=O)(=O)Nc3ccc(Br)cc3)c2)cn1	21.6	40.1*	15.6	28.1
O=C(Nc1ccccc1)N1CCOCC1	0.6	-1.6	9.4	2.1
CCOc1ccccc1NC(=O)CN1C(=O)COc2ccc(Cl)cc21	16.6	42.5*	19.1	29.2
COc1ccc(C2=NN(C(=O)CCCC(=O)O)C(c3cn(-c4ccccc4)nc3-c3ccccc3)C2)cc1 (stereo not given)	24.1	16.6	40.1*	18.8
CC(=O)NC(Cc1ccc(F)cc1)C(=O)NC1CCN(c2ncccc2[N+](=O)[O-])CC1 (stereo not given)	1.4	5.2	·	-2.0
O=C(COC(=O)c1c(Cl)ccc(Cl)c1Cl)NC(=O)NCc1ccccc1	2.2	-18.1	3.9	-5.5
O=C(NCc1n[nH]c(=S)n1-c1ccc(Br)cc1)c1ccc(S(=O)(=O)N2CCOCC2)cc1	-5.9	·	7.7	-3.2
O=C(O)c1c2c(nc3ccc(S(=O)(=O)N4CCC(C(=O)NC5CCCCCC5)CC4)cc13)CCCC2	-2.9	-7.6	8.6	-0.7
SMILES	FXIa inh 1536	hK5 inh	FXIIa inh 1536	Thrombin inh
COc1ccccc1NS(=O)(=O)c1cc(NC(=O)C(C)C)ccc1N1CCCCC1	-3.0	-3.9	2.8	-6.1
CC12CCC(C(=O)NC(c3ccccc3)c3ccccc3)(OC1=O)C2(C)C (stereo not given)	12.5	37.2	55.0*	13.4
O=C(Nc1ccc2c(c1)oc1ccccc12)N1CCOCC1	41.9*	-12.6	13.3	3.3
CC(C)C[C@H](NC(=O)c1nc[nH]c1C(=O)N1CCN(C(=O)OC(C)(C)C)CC1)C(=O)OC(C)(C)C	1.9	4.3	11.2	1.9
CCN(CC)CCCN1C(=O)CSC1c1ccc2c(c1)OCO2 (stereo not given)	3.4	51.8*	19.3	20.3
C=CCOc1ccc(/C(O)=C2\C(=O)C(=O)N(CCCOC)C2c2ccc(O)c(OC)c2)cc1 (stereo not given)	5.0	-1.2	1.3	-4.9
FC(F)(F)c1cccc(OCCN2CCN(Cc3ccccc3)CC2)c1	-6.6	-10.3	1.4	-6.0
CCN(CC)CCN1C(=O)C(=O)/C(=C(/O)c2cccc(OC)c2)C1c1ccccn1 (stereo not given)	5.8	-9.8	19.6	0.4
CC(C)Oc1ccc(C2CC(=O)N(Nc3ccc([N+](=O)[O-])cc3[N+](=O)[O-])C2=O)cc1 (stereo not given)	-1.0	0.5	6.6	-3.3
O=c1c2ccccc2nnn1CSc1nnc(COc2ccc(Cl)cc2)n1Cc1ccco1	1.0	48.0*	18.5	1.4
Clc1cccc(-c2ccc(CNCCCN3CCOCC3)o2)c1	0.0	·	7.5	-4.6
O=C(CN1C(=O)c2cccc3cccc1c23)NCc1ccc2c(c1)OCO2	1.5	41.3*	104.7*	19.6
O=C(N/N=C\c1cccc([N+](=O)[O-])c1O)C1COc2ccccc2O1 (stereo not given)	5.3	54.9*	0.5	15.6
O=[N+]([O-])c1ccccc1S(=O)(=O)n1nnc2ccccc21	10.2	-5.4	7.8	-1.7
CCN(CCC(=O)Nc1cc([N+](=O)[O-])ccc1OC)Cc1ccccc1	9.5	-4.5	10.8	2.2
CCOC1=C/C(=C/c2c(N)n3nc(S(=O)(=O)CC)sc3nc2=O)C=CC1=O	0.7	-1.7	5.4	-4.6
CS(=O)(=O)N(CC(=O)Nc1ccc2c(c1)OCCO2)Cc1ccc(Cl)cc1	4.0	48.1*	10.5	29.3
CCn1c(-c2c(Cl)c(C)nn2C)n[nH]c1=S	-0.3	55.5*	16.9	15.9
Cc1nc(SCC(=O)NC(=O)NC(C)(C)C)nc(C)c1C	0.9	2.4	5.7	1.2
CNC(=S)N/N=C(\C)c1ccc(C(C)(C)C)cc1	7.0	49.2*	19.0	7.5
CC1(C)CC(=O)c2c(Cc3ccccc3)n[nH]c2C1	-0.9	50.3*	19.3	13.7
Cc1nnc2c(-c3ccccc3)nc3ccccc3n12	2.7	-11.1	12.8	44.6*
S=C1Nc2ccccc2Sc2ccc(Cl)cc21	12.5	67.1*	5.2	31.1
Cc1nc(SCC(=O)Nc2ccc(OCc3ccccc3)cc2)n[nH]1	-0.1	·	6.9	0.1
COC(=O)c1cccc(NS(=O)(=O)c2ccc(OC)c(OC)c2)c1C	-0.1	10.2	49.6*	1.9
CCCCc1n[nH]c2c1C(=O)CC(C)(C)C2	1.9	4.1	6.1	-2.1
Cc1nnc(NC(=O)CSc2nc3ccccc3o2)s1	-7.8	0.2	1.8	-2.8
COc1ccccc1C(=O)NC(=S)Nc1cc(C(=O)O)ccc1C	-2.4	-0.4	5.9	-4.8
Cc1ccc2c(CN3CCN(Cc4ccc5c(c4)OCO5)CC3)cc(=O)oc2c1C	45.7*	-4.8	37.1	1.1
C=C(C)c1cccc(C(C)(C)NC(=O)NCc2ccc(OC)cc2)c1	4.0	-4.9	2.2	-8.0

Assay outcomes from PubChem.
